Reference: ChEMBL document CHEMBL2062453, “Lead optimization through VLAK protocol: new annelated pyrrolo-pyrimidine derivatives as antitumor agents” (2012)

Tests used:
Type in all cases: functional
HL-60(TB) = test: Cytotoxicity against human HL-60(TB) cells after 48 hrs by SRB assay; conditions: HL-60, 48 h
Outline: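 NCI 60-line five-dose screen. Cells are grown in RPMI 1640 with 5% FBS and 2 mM glutamine, plated at 5000–40,000 cells/well, and preincubated 24 h at 37 °C in 5% CO2. Compound is dissolved in DMSO and given at five concentrations (10-fold or ½-log dilutions) for 48 h. Cells are TCA-fixed (HL-60(TB), suspension: 16% final; HOP92, adherent: 10% final), SRB-stained and read at 515 nm. GI50 comes from [(Ti−Tz)/(C−Tz)]×100 = 50.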

A549 = test: Cytotoxicity against human A549 cells after 48 hrs by SRB assay; conditions: A549, 48 h
Outline: (§1)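 NCI 60-cell five-dose screen. Cells grown in RPMI 1640 with 5% FBS and 2 mM glutamine, plated at 5000–40,000 cells/well, and preincubated 24 h at 37 °C in 5% CO2. Time-zero plates fixed with TCA. Five serial dilutions of DMSO stock added, then 48 h exposure. TCA fixation, 0.4% SRB staining, absorbance read at 515 nm. GI50 from [(Ti−Tz)/(C−Tz)]×100 = 50.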

EKVX = test: Cytotoxicity against human EKVX cells after 48 hrs by SRB assay; outline: as §1
NCI-H460 = test: Cytotoxicity against human NCI-H460 cells after 48 hrs by SRB assay; conditions: NCI-H460, 48 h
Outline: (§2)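 Five-dose screen, 10-fold or ½-log dilutions, compound stock in DMSO. Cells were in RPMI 1640 with 5% FBS and 2 mM glutamine at 5000–40,000 cells/well, preincubated 24 h, 37 °C, 5% CO₂, with a time-zero plate TCA-fixed. After 48 h drug exposure, cells were TCA-fixed and stained with 0.4% SRB, read at 515 nm. GI50, TGI and LC50 were derived from time-zero, control and test absorbances.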

COLO 205 = test: Cytotoxicity against human COLO205 cells after 48 hrs by SRB assay; conditions: COLO 205, 48 h; outline: as §1
HCC 2998 = test: Cytotoxicity against human HCC2998 cells after 48 hrs by SRB assay; conditions: HCC 2998, 48 h; outline: as §1
HCT-116 = test: Cytotoxicity against human HCT116 cells after 48 hrs by SRB assay; conditions: HCT-116, 48 h; outline: as §1
KM12 = test: Cytotoxicity against human KM12 cells after 48 hrs by SRB assay; conditions: KM12, 48 h; outline: as §1
SNB-19 = test: Cytotoxicity against human SNB19 cells after 48 hrs by SRB assay; conditions: SNB-19, 48 h; outline: as §2
U-251 = test: Cytotoxicity against human U251 cells after 48 hrs by SRB assay; conditions: U-251, 48 h
Outline: (§3)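 NCI 60-panel five-dose screen. Cells in RPMI 1640 with 5% FBS and 2 mM glutamine, plated at 5000–40,000 cells/well and preincubated 24 h at 37 °C under 5% CO2. Five 10-fold or half-log dilutions were added from a DMSO stock for 48 h. Cells were TCA-fixed (SR settled cells: 16% final), SRB-stained and read at 515 nm. GI50 was taken where (Ti−Tz)/(C−Tz)×100 = 50.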

LOX IMVI = test: Cytotoxicity against human LOXIMVI cells after 48 hrs by SRB assay; outline: as §1
Malme-3M = test: Cytotoxicity against human MALME-3M cells after 48 hrs by SRB assay; outline: as §1
MDA-MB-435 = test: Cytotoxicity against human MDA-MB-435 cells after 48 hrs by SRB assay; conditions: MDA-MB-435, 48 h; outline: as §1
SK-MEL-2 = test: Cytotoxicity against human SK-MEL-2 cells after 48 hrs by SRB assay; conditions: SK-MEL-2, 48 h; outline: as §2
OVCAR-4 = test: Cytotoxicity against human OVCAR4 cells after 48 hrs by SRB assay; conditions: OVCAR-4, 48 h; outline: as §2
OVCAR-5 = test: Cytotoxicity against human OVCAR5 cells after 48 hrs by SRB assay; conditions: OVCAR-5, 48 h; outline: as §2
786-0 = test: Cytotoxicity against human 786-0 cells after 48 hrs by SRB assay; conditions: 786-0, 48 h; outline: as §1
SN12C = test: Cytotoxicity against human SN12C cells after 48 hrs by SRB assay; outline: as §2
TK-10 = test: Cytotoxicity against human TK10 cells after 48 hrs by SRB assay; conditions: TK-10, 48 h; outline: as §3
UO-31 = test: Cytotoxicity against human UO31 cells after 48 hrs by SRB assay; conditions: UO-31, 48 h; outline: as §3
MCF7 = test: Cytotoxicity against human MCF7 cells after 48 hrs by SRB assay; conditions: MCF7, 48 h; outline: as §1
Hs-578T = test: Cytotoxicity against human Hs578T cells after 48 hrs by SRB assay; outline: as §1
BT-549 = test: Cytotoxicity against human BT549 cells after 48 hrs by SRB assay; conditions: BT-549, 48 h; outline: as §1
T47D = test: Cytotoxicity against human T47D cells after 48 hrs by SRB assay; outline: as §3
MDA-MB-468 = test: Cytotoxicity against human MDA-MB-468 cells after 48 hrs by SRB assay; conditions: MDA-MB-468, 48 h; outline: as §2

Compound: CSC1=Nc2c(c(C)c(-c3ccccc3)n2CCCN2CCCCC2)C2=NC(=O)CC(C)N12 (stereo not given)
- GI50 (HL-60(TB)): 1.82 µM
- CC50 (HL-60(TB); read-out: pLC50 (the source's name) (converted)): 8.32 µM
- TGI (HL-60(TB); read-out: pTGI (converted)): 3.89 µM
- GI50 (A549): 2.95 µM
- LC50 (A549): 79.4 µM
- TGI (A549; read-out: pTGI (converted)): 10.7 µM
- GI50 (EKVX): 3.02 µM
- LC50 (EKVX): > 100 µM
- TGI (EKVX; read-out: pTGI (converted)): 20 µM
- GI50 (NCI-H460): 3.24 µM
- LC50 (NCI-H460): 67.6 µM
- TGI (NCI-H460; read-out: pTGI (converted)): 12 µM
- GI50 (COLO 205): 1.26 µM
- LC50 (COLO 205): 5.01 µM
- TGI (COLO 205; read-out: pTGI (converted)): 2.51 µM
- GI50 (HCC 2998): 3.24 µM
- LC50 (HCC 2998): 61.7 µM
- TGI (HCC 2998; read-out: pTGI (converted)): 16.2 µM
- GI50 (HCT-116): 2.4 µM
- LC50 (HCT-116): > 100 µM
- TGI (HCT-116; read-out: pTGI (converted)): > 100 µM
- GI50 (KM12): 3.16 µM
- LC50 (KM12): 33.9 µM
- TGI (KM12; read-out: pTGI (converted)): 11 µM
- GI50 (SNB-19): 2.95 µM
- LC50 (SNB-19): > 100 µM
- TGI (SNB-19; read-out: pTGI (converted)): > 100 µM
- GI50 (U-251): 2.45 µM
- LC50 (U-251): 33.9 µM
- TGI (U-251; read-out: pTGI (converted)): 11.2 µM
- GI50 (LOX IMVI): 3.02 µM
- LC50 (LOX IMVI): 35.5 µM
- TGI (LOX IMVI; read-out: pTGI (converted)): 12.9 µM
- GI50 (Malme-3M): 2.34 µM
- LC50 (Malme-3M): 53.7 µM
- TGI (Malme-3M; read-out: pTGI (converted)): 7.24 µM
- GI50 (MDA-MB-435): 2.88 µM
- LC50 (MDA-MB-435): 58.9 µM
- TGI (MDA-MB-435; read-out: pTGI (converted)): 10.5 µM
- GI50 (SK-MEL-2): 2.14 µM
- LC50 (SK-MEL-2): 20.9 µM
- TGI (SK-MEL-2; read-out: pTGI (converted)): 5.25 µM
- GI50 (OVCAR-4): 2.57 µM
- LC50 (OVCAR-4): > 100 µM
- TGI (OVCAR-4; read-out: pTGI (converted)): 17.8 µM
- GI50 (OVCAR-5): 19.1 µM
- LC50 (OVCAR-5): > 100 µM
- TGI (OVCAR-5; read-out: pTGI (converted)): > 100 µM
- GI50 (786-0): 3.55 µM
- LC50 (786-0): > 100 µM
- TGI (786-0; read-out: pTGI (converted)): 47.9 µM
- GI50 (SN12C): 2.29 µM
- LC50 (SN12C): > 100 µM
- TGI (SN12C; read-out: pTGI (converted)): 10.7 µM
- GI50 (TK-10): 2.88 µM
- LC50 (TK-10): > 100 µM
- TGI (TK-10; read-out: pTGI (converted)): 9.33 µM
- GI50 (UO-31): 5.01 µM
- LC50 (UO-31): 75.9 µM
- TGI (UO-31; read-out: pTGI (converted)): 24 µM
- GI50 (MCF7): 2.88 µM
- LC50 (MCF7): 61.7 µM
- TGI (MCF7; read-out: pTGI (converted)): 11.2 µM
- GI50 (Hs-578T): 2.29 µM
- LC50 (Hs-578T): 97.7 µM
- TGI (Hs-578T; read-out: pTGI (converted)): 7.94 µM
- GI50 (BT-549): 2.63 µM
- LC50 (BT-549): 85.1 µM
- TGI (BT-549; read-out: pTGI (converted)): 9.55 µM
- GI50 (T47D): 2 µM
- LC50 (T47D): > 100 µM
- TGI (T47D; read-out: pTGI (converted)): 7.59 µM
- GI50 (MDA-MB-468): 2.69 µM
- LC50 (MDA-MB-468): > 100 µM
- TGI (MDA-MB-468; read-out: pTGI (converted)): 10 µM
